Reference: ChEMBL document CHEMBL2086383, “Antitumor agents. 293. Nontoxic dimethyl-4,4'-dimethoxy-5,6,5',6'-dimethylenedioxybiphenyl-2,2'-dicarboxylate (DDB) analogues chemosensitize multidrug-resistant cancer cells to clinical anticancer drugs” (J Med Chem, 2012)
The source made the active and inactive calls. The rule behind the calls is not given here.

Assays:
Assay type in all cases: cell-based
NIH3T3 [1] = test: Inhibition of human P-gp-mediated multidrug-resistance in mouse NIH3T3 MDR cells assessed as potentiation of in vincristine-induced cytotoxic activity at 10 uM after 72 hrs by SRB assay; conditions: Mus musculus cells expressing human P-gp
KBVIN [2] = test: Inhibition of P-gp-mediated multidrug-resistance in human KBVIN cells assessed as doxorubicin-induced cytotoxicity at 10 uM after 72 hrs by SRB assay
Procedure, shortened: (§1)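 KBvin cells were exposed to graded concentrations of anticancer drug (doxorubicin, paclitaxel or vincristine), alone or with 10 μM test compound, for 72 h. Growth was read by SRB assay. IC50 was found by log-linear interpolation. Reversal fold = IC50 (drug alone) / IC50 (drug + compound). Verapamil was the positive control. Each experiment was run at least three times.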

KBVIN [3] = test: Inhibition of P-gp-mediated multidrug-resistance in human KBVIN cells assessed as paclitaxel-induced cytotoxicity at 10 uM after 72 hrs by SRB assay; procedure, shortened: as §1
[4] = target: T1, ATP-dependent translocase ABCB1 (Homo sapiens, UniProt P08183); test: Inhibition of P-gp over expressed in human multidrug-resistant KBVIN cells after 10 mins by calcein AM accumulation assay
Procedure, shortened: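 KBvin cells at 5 × 10^3/well were pretreated with samples for 1 h, then given calcein-AM (1 μM final) for 10 min. Cells were washed with ice-cold PBS and lysed in 1% SDS/PBS. Calcein fluorescence read at Ex 494/Em 517 nm. Verapamil or CsA served as positive control.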

NIH3T3 [5] = test: Inhibition of human P-gp-mediated multidrug-resistance in mouse NIH3T3 MDR cells assessed as potentiation of in paclitaxel-induced cytotoxic activity at 10 uM after 72 hrs by SRB assay; conditions: human P-gp expressed in mouse cells
[6] = (§2) Inhibition of P-gp-mediated multidrug-resistance in human KBVIN cells assessed as paclitaxel-induced cytotoxicity after 72 hrs by SRB assay
Procedure, shortened: (§3)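 KBvin cells were cultured with 100 nM paclitaxel plus a range of compound concentrations. Growth was read by SRB, and the EC50 of reversal was derived. Verapamil was the comparator.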

KBVIN [7] = test: as §2; procedure, shortened: as §3
DU-145 = test: Antiproliferative activity against human DU145 cells after 72 hrs by SRB assay; conditions: for IC50: Homo sapiens, DU-145, 72 h; for Activity: human, du-145, 72 h
Procedure, shortened: (§4)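 SRB assay. Cells at 3–5 × 10^3/well were exposed to a range of sample concentrations for 72 h. They were fixed in 50% TCA for 30 min, stained with 0.04% SRB for 30 min, and the dye was dissolved in 10 mM Tris base. Absorbance read at 515 nm. Medium was RPMI 1640 with 10% FBS at 37 °C, 5% CO2. KBvin cells were kept in 100 nM vincristine.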

KBVIN [8] = test: Inhibition of P-gp-mediated multidrug-resistance in human KBVIN cells assessed as fold decrease in vincristine IC50 for cytotoxic activity at 10 uM after 72 hrs by SRB assay relative to control; procedure, shortened: as §1
KBVIN [9] = test: Inhibition of P-gp-mediated multidrug-resistance in human KBVIN cells assessed as fold decrease in doxorubicin IC50 for cytotoxic activity at 10 uM after 72 hrs by SRB assay relative to control; procedure, shortened: as §1
KBVIN [10] = test: Inhibition of P-gp-mediated multidrug-resistance in human KBVIN cells assessed as fold decrease in paclitaxel IC50 for cytotoxic activity at 10 uM after 72 hrs by SRB assay relative to control; procedure, shortened: as §1
KB = test: Antiproliferative activity against human KB cells after 72 hrs by SRB assay; conditions: for IC50: Homo sapiens, KB; for Activity: human, kb; procedure, shortened: as §4
[11] = Antiproliferative activity against human multidrug-resistant KBVIN cells after 72 hrs by SRB assay; conditions: for IC50: Homo sapiens, KBVIN; for Activity: human, kbvin; procedure, shortened: as §4
[12] = target: T1, ATP-dependent translocase ABCB1; test: Inhibition of P-gp over expressed in human multidrug-resistant KBVIN cells assessed as intracellular accumulation of doxorubicin at 10uM after 3 hrs by fluorescence microplate reader analysis relative to control
Procedure, shortened: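 KBvin cells at 5 × 10^3/well were pretreated with compound for 1 h, then given doxorubicin (10 μM final) for 3 h. Cells were washed with ice-cold PBS and lysed in 1% SDS/PBS. Verapamil or CsA served as positive control.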

A549 = test: Antiproliferative activity against human A549 cells after 72 hrs by SRB assay; conditions: for IC50: Homo sapiens, A549, 72 h; for Activity: human, a549, 72 h; procedure, shortened: as §4
KBVIN [13] = test: Inhibition of P-gp-mediated multidrug-resistance in human KBVIN cells assessed as vincristine-induced cytotoxicity at 10 uM after 72 hrs by SRB assay; procedure, shortened: as §1
KBVIN [14] = test: Inhibition of P-gp-mediated multidrug-resistance in human KBVIN cells assessed as […] of paclitaxel-induced cell survival rate at 10 uM after 72 hrs by SRB assay

T1 sequence (P08183 whole entry): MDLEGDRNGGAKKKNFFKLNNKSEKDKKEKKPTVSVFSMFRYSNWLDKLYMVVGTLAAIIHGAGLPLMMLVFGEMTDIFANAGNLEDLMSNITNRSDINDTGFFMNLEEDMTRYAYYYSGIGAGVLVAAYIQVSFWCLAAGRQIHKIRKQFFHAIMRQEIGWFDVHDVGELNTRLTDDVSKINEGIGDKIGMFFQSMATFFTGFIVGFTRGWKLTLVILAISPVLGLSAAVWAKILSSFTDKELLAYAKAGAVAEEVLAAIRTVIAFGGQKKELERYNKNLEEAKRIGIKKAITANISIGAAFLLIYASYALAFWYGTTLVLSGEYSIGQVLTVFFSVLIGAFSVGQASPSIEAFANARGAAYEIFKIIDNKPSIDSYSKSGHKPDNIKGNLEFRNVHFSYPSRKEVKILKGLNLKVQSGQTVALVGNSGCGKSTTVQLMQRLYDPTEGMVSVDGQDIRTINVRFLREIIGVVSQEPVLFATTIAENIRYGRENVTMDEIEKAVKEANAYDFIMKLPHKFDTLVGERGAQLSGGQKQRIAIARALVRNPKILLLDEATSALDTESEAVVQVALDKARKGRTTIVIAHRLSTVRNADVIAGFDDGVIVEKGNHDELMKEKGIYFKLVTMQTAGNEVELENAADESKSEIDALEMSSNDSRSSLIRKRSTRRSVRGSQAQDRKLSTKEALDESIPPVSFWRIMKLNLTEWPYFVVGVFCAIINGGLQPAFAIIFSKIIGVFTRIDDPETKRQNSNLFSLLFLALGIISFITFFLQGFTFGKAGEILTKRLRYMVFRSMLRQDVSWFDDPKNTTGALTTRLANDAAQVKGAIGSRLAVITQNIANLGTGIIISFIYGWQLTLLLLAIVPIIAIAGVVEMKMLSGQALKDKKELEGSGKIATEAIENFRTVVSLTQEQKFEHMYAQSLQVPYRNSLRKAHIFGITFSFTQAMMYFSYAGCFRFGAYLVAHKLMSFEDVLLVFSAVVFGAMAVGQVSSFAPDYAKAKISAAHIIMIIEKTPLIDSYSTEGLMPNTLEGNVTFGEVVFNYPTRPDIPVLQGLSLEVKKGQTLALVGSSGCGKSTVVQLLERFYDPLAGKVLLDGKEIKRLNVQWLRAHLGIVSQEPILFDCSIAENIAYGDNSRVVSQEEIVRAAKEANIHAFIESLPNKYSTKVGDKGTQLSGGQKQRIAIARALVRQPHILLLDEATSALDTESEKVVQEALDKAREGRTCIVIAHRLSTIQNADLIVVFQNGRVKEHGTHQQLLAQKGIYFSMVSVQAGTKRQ

COc1cc(C(=O)OCc2cc(OC)c3c(c2-c2c(COC(=O)c4cc(OC)c(OC)c(OC)c4)cc(OC)c4c2OCO4)OCO3)cc(OC)c1OC
inhibition (NIH3T3 [1]): Active | Activity (KBVIN [2]): Active | Activity (KBVIN [3]): Active | inhibition (INH) [4]: Dose-dependent effect | inhibition (NIH3T3 [5]): Active | EC50 [6]: 1.87 µM | inhibition (KBVIN [7]): Dose-dependent effect | IC50 (DU-145): > 100 µM | fold change (FC) (KBVIN [8]): 566 | fold change (FC) (KBVIN [9]): 23 | fold change (FC) (KBVIN [10]): 222 | IC50 (KB): > 100 µM | IC50 [11]: > 100 µM | fold change (FC) [12]: 1.2 | IC50 (A549): > 100 µM | Activity (KBVIN [13]): Active

COc1ccc(CCN(C)CCCC(C#N)(c2ccc(OC)c(OC)c2)C(C)C)cc1OC (centres undefined)
Activity (KBVIN [2]): Active | Activity (KBVIN [3]): Active | fold change (FC) (KBVIN [8]): 109 | fold change (FC) (KBVIN [9]): 9 | fold change (FC) (KBVIN [10]): 31 | fold change (FC) [12]: 1.2 | Activity (KBVIN [13]): Active

COc1cc(COC(=O)c2ccc3ccccc3n2)c(-c2c(COC(=O)c3ccc4ccccc4n3)cc(OC)c3c2OCO3)c2c1OCO2
Activity (DU-145): Toxic | Activity (KB): Toxic | Activity [11]: Toxic | Activity (A549): Toxic | inhibition (KBVIN [14]): Active

COC(=O)c1c(I)c(OC)c2c(c1-c1c3c(c(OC)c(I)c1C(=O)OC)OCO3)OCO2
IC50 (DU-145): > 100 µM | IC50 (KB): > 100 µM | IC50 [11]: > 100 µM | IC50 (A549): > 100 µM | inhibition (KBVIN [14]): inactive

COC(=O)c1c(Br)c(OC)c2c(c1-c1c3c(c(OC)c(Br)c1C(=O)OC)OCO3)OCO2
IC50 (DU-145): > 100 µM | IC50 (KB): > 100 µM | IC50 [11]: > 100 µM | IC50 (A549): > 100 µM | inhibition (KBVIN [14]): inactive

COc1cc(COC(=O)c2ccc(C(F)(F)F)nc2)c(-c2c(COC(=O)c3ccc(C(F)(F)F)nc3)cc(OC)c3c2OCO3)c2c1OCO2
IC50 (DU-145): > 100 µM | IC50 (KB): > 100 µM | IC50 [11]: > 100 µM | IC50 (A549): > 100 µM | inhibition (KBVIN [14]): inactive

COc1cc(COC(=O)CCC(=O)O)c(-c2c(COC(=O)CCC(=O)O)cc(OC)c3c2OCO3)c2c1OCO2
IC50 (DU-145): > 100 µM | IC50 (KB): > 100 µM | IC50 [11]: > 100 µM | IC50 (A549): > 100 µM | inhibition (KBVIN [14]): inactive

CCCC(=O)OCc1c(Br)c(OC)c2c(c1-c1c(COC(=O)CCC)c(Br)c(OC)c3c1OCO3)OCO2
Activity (DU-145): Toxic | Activity (KB): Toxic | Activity [11]: Toxic | Activity (A549): Toxic | inhibition (KBVIN [14]): inactive

COc1cc(COC(=O)c2ccc(C#N)cc2)c(-c2c(COC(=O)c3ccc(C#N)cc3)cc(OC)c3c2OCO3)c2c1OCO2
IC50 (DU-145): > 100 µM | IC50 (KB): > 100 µM | IC50 [11]: > 100 µM | IC50 (A549): > 100 µM | inhibition (KBVIN [14]): inactive

COc1c(Br)c(CO)c(-c2c(CO)c(Br)c(OC)c3c2OCO3)c2c1OCO2
IC50 (DU-145): > 100 µM | IC50 (KB): > 100 µM | IC50 [11]: > 100 µM | IC50 (A549): > 100 µM | inhibition (KBVIN [14]): inactive

COc1cc(COC(=O)C(C)(C)C)c(-c2c(COC(=O)C(C)(C)C)cc(OC)c3c2OCO3)c2c1OCO2
inhibition (NIH3T3 [1]): Active | Activity (KBVIN [2]): Active | Activity (KBVIN [3]): Active | inhibition (INH) [4]: Dose-dependent effect | inhibition (NIH3T3 [5]): Active | EC50 [6]: 2.81 µM | inhibition (KBVIN [7]): Dose-dependent effect | IC50 (DU-145): > 100 µM | fold change (FC) (KBVIN [8]): 349 | fold change (FC) (KBVIN [9]): 46 | fold change (FC) (KBVIN [10]): 37 | IC50 (KB): > 100 µM | IC50 [11]: > 100 µM | fold change (FC) [12]: 1.2 | IC50 (A549): > 100 µM | Activity (KBVIN [13]): Active
